Fewer inactive variants are shown than the library holds.
B1: tRNA (parent)
chain: GUUCCGUUGGCGUAAUGGUAACGCGUCUCCCUCCUAAGGAGAAGACUGCGGGUUCGAGUCCCGUACGGAACG

Variants of: B1
Experiment: yeast fitness relative to wild type (ratio to wild type); higher = fitter; tRNA-Arg(CCU), competitive growth, 37 C, YPD
Procedure, shortened: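 Changes in genotype frequencies gave Darwinian fitness relative to wild type. Frequencies were read by 100-nucleotide paired-end sequencing of gene amplicons before and after pooled Saccharomyces cerevisiae strains, carrying tRNA-Arg(CCU) gene variants at the native locus, were competed in YPD at 37°C for 24 hours in six replicates. A genotype was kept only with ≥ 100 starting reads, and estimates < 0.5 were set to 0.5.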

Variant	yeast fitness
U3A U8C C30G C33U	≤ 0.5
U3A U19C C61G	≤ 0.5
U3C A14G C34G A43C	≤ 0.5
U3A G17C A20C U28A C46A	≤ 0.5
U3A U19A G68C	0.712
U3A G12C A21C A36C G68C	≤ 0.5
U3A G18A C22U C61A	≤ 0.5
U3A U7A C22U C49A	≤ 0.5
U3A C66G G68C	0.623
U3A G17A C22U A70C	0.528
U3A C11G A40G U53G G68C	0.654
U3A U7C C62G G63C	0.586
U3A C31U A45U G68C	≤ 0.5
U3A C27G C62U A65U	≤ 0.5
U3A G9A A15C C27U A57U C62A	0.667
U3A C46U G48A	0.695
U3A C31U G63C G67C A69U	0.558
U3A G38C C49U	≤ 0.5
U3A C46G U47C	0.675
U3A C5A G67A	0.548
U3A U7A A15C C55G	≤ 0.5
U3A C46A G56A	0.713
U3A U16C A20C A45G	≤ 0.5
U3A G25C C34U G41A C49G	≤ 0.5

Variant	yeast fitness
U3A G6U G12C C22A C55G	≤ 0.5
U3A C29U U59G C66U	≤ 0.5
U3A U54G A57C	≤ 0.5
U3A C30U A42G	0.757
U3A G10A C27U A40U	≤ 0.5
U3A C5U A42C A43U G56C C66U	≤ 0.5
U3A C5U C62A	≤ 0.5
U3A G12A A20C C29G G67A	≤ 0.5
U3A U16C C33G	0.661
U3A C5G A21U C22U U32A C49G	0.599
U3A C31U A40C G48A G68C	≤ 0.5
U3C A14C A20C	≤ 0.5
U3A C66U	0.891
U3A C30G U54C	0.502
U3A G48A C49G	0.574
U3A G12A C46G	0.657
U3A G17A C22U G48A C62A	≤ 0.5
U3A C24G	0.645
U3A C24U	0.765
U3A C5U	0.85
U3A C24U C46U G48A C49G	≤ 0.5
U3A G12A C24U A45U U64C	≤ 0.5
U3A U26C C31U G52A	≤ 0.5
U3A C27U C55A	0.535

Variant	yeast fitness
U3A C22G C24U G39A	≤ 0.5
U3A U7G A14U G25A G41C	≤ 0.5
U3A U13C	0.955
U3A U13G	0.729
U3A U13A	1.04
U3A C24G C29U A36G A43U	≤ 0.5
U3A U7C C27G C29G C34U	0.528
U3A C49U A65G	0.711
U3A U32C	1
U3A G9A G48A	0.621
U3A U19A	1.02
U3A C22G C27G U59G A69G	≤ 0.5
U3A G9C C24G C30U C34A G51A	≤ 0.5
U3A C34A C60U	≤ 0.5
U3A C60A C61U A69U	0.597
U3A G12A A14U C46A	≤ 0.5
U3A U47C G51A U53C	≤ 0.5
U3A U16C G68C	≤ 0.5
U3A G10A C30U C60G	≤ 0.5
U3A C30U G52A	≤ 0.5
U3A U35C G63C	≤ 0.5
U3A C5G C29G A36C C49U U53G	≤ 0.5
U3C A14U A20C C30G C55U	≤ 0.5
U3A C30G G38C	0.987

Variant	yeast fitness
U3C A14G U19A	0.761
U3A U32C A69U	0.685
U3A G6A A37C C55G G58C	≤ 0.5
U3A G25A	1.09
U3A G17A C22U C46G	≤ 0.5
U3A C31A C34A A37C	0.661
U3A C34G A45G	0.537
U3A G18C A43C G58C	≤ 0.5
U3A U19C C22G A45U	≤ 0.5
U3A U7A G23C A42C U47A C49G	≤ 0.5
U3A G9C C27G	≤ 0.5
U3A C11G C22A C33G	≤ 0.5
U3A C5U C31G C62G A69U	0.554
U3A C46A C66U	0.734
U3C A14G C30U A45C C46G A65G	≤ 0.5
U3A C11A C33U C60U A65U	≤ 0.5
U3A C49U G63A	0.764
U3A U16A C22U U35A A36C G38U G48C	≤ 0.5
U3A C24U C30U	≤ 0.5
U3A C24U A40U G50C A70U	≤ 0.5
U3A U35A C60G	0.593
U3A U8A U13C C31G A40C	≤ 0.5
U3A C30U C31U G52A	≤ 0.5
U3A C46U C49U U53C	≤ 0.5

Variant	yeast fitness
U3A C29A A37G	≤ 0.5
U3A C11A C33U A37U G39C	≤ 0.5
U3C A14C A40U	≤ 0.5
U3A G51A A65G A69C	0.544
U3A C5A G6C A14C G48C C55U G63U	≤ 0.5
U3A G25A C49G A65G	≤ 0.5
U3A C5G G67C	1
U3A C11G G23C	0.501
U3A C30G C31U G67C	≤ 0.5
U3A C5A G6C A15G U16A U26G	0.512
U3A C30G U64A A69C	≤ 0.5
U3A C46U A69C	0.76
U3A G25A G58A	0.782
U3A C27U A36G A70U	0.729
U3A U19G A36C	≤ 0.5
U3A C5U U28A G58A	0.5
U3A C31A C34A A37C G68C	≤ 0.5
U3A C24G U47C A57U	≤ 0.5
U3A G6A	0.981
U3A U32A U59G	0.585
U3A C5G A21U	0.539
U3A C29G	0.575
U3A U7A C49A	0.542
U3A C5A G12C G25A C30U	≤ 0.5

Variant	yeast fitness
U3A U19A A57G	0.751
U3A G17C G38A	0.557
U3A G10C C24G A37U G38A G48C	≤ 0.5
U3C A14U A20C C30G G58A A65G	≤ 0.5
U3A G48C C55A C66G G67C	≤ 0.5
U3A C29G C60G	≤ 0.5
U3A G41A A69U	0.617
U3A C24G C31U C62U A65C	≤ 0.5
U3A G52A C60A A69G	≤ 0.5
U3A C29G A40U G41C A42C	≤ 0.5
U3A G68C A69C	≤ 0.5
U3C A14G C29G A37U A42G	0.609
U3A C22G C30U U32G U53C G68C A70G	≤ 0.5
U3A C11G G17C C24G C46A	≤ 0.5
U3A C55U G68C	0.573
U3A U54G	0.595
U3A C29G G52A C66G	≤ 0.5
U3A C24G C33G G51A U53A G56A G67C	≤ 0.5
U3A U26C	0.884
U3A G25C G67C	0.567
U3A G17A C22U C66U	0.616
U3A G18A C22U U64C	≤ 0.5
U3A C30G C31U C61U	≤ 0.5
U3A G52C	0.645

Variant	yeast fitness
U3A U13A G23C A36C A70C	0.596
U3A U19C C22G C31G A69C	≤ 0.5
U3A U13A G23C A36C	0.529
U3A C31U	1.02
U3A G18A C22U A65U	≤ 0.5
U3A C46A G63A A69C	0.731
U3A G58C C60U C66G	≤ 0.5
U3A U16C	0.824
U3A G38A C66U	≤ 0.5
U3A G23A A69C	0.571
U3A U16C A20C G67A	0.541
U3A G10C A36U A40C	≤ 0.5
U3A U32G G39C G52C	≤ 0.5
U3A G18A	0.661
U3A C11U A69U	0.627
U3A C11U A20C U32A C62U G63A	≤ 0.5
U3A G9C C34U	0.548
U3A G25A C49G A65G A69U	≤ 0.5
U3A C24A C27U G56C C66U	≤ 0.5
U3A G9C A20G C29A	≤ 0.5
U3A G9C G39A C55U A70C	≤ 0.5
U3A G25A A69C	0.773
U3A G10C A36U A40C A65G	≤ 0.5

Source: the RNAGym collection of RNA variant scans (doi:10.1126/science.aae0568)
